Common to all, as to format: functional
The subject of assay [1] is Escherichia coli. Kind of assay: Antibacterial activity against Escherichia coli at 30 ug/ml after 24 hrs by agar well diffusion method. The conditions noted are these: read-out: DIZ. Summed up:
(§1)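 Agar well diffusion. Inocula were grown in nutrient broth at 37 °C for 24 h, then subcultured in nutrient broth at room temperature. Compounds were made as a 1 mg/mL DMSO stock and diluted to 30 µg/mL final. Nutrient agar plates were spread-inoculated and 6 mm wells each got 0.1 mL. Controls were amoxicillin (reference) and DMSO (negative). Incubation was 24 h at 37 °C. Inhibition zone was measured in mm as the mean of three determinations.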
For orientation: A growth-free zone around the sample is the usual read-out of agar diffusion tests.

Assay [2] relates to Xanthomonas oryzae. Kind of assay: Antibacterial activity against Xanthomonas oryzae at 30 ug/ml after 24 hrs by agar well diffusion method. The conditions noted are these: read-out: DIZ.
In assay [3] the test system is Klebsiella pneumoniae. Description: Antibacterial activity against Klebsiella pneumoniae at 30 ug/ml after 24 hrs by agar well diffusion method. The conditions noted are these: read-out: DIZ. The essentials:
as §1

For assay [4], the system named is Staphylococcus aureus. Description: Antibacterial activity against coagulase-positive Staphylococcus aureus at 30 ug/ml after 24 hrs by agar well diffusion method. The note with it: read-out: DIZ. Summed up:
as §1

Assay [5] relates to Aspergillus niger. Description: Antifungal activity against Aspergillus niger at 30 ug/ml after 72 hrs by agar well diffusion method. The conditions noted are these: read-out: DIZ. The essentials: (§2)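 Fungal well diffusion. Inocula were subcultured in nutrient broth for one day, then spread on solidified medium. Compounds were made as a 1 mg/mL DMSO stock and diluted to 30 µg/mL final. Each 6 mm well got 0.1 mL. Controls were bavistin (reference) and DMSO (negative). Plates stood for 3 days at room temperature. Inhibition zone was measured in mm as the mean of three determinations.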

The subject of assay [6] is Aspergillus flavus. Kind of assay: Antifungal activity against Aspergillus flavus at 30 ug/ml after 72 hrs by agar well diffusion method. The conditions noted are these: read-out: DIZ. The essentials: as §2
In assay [7] the test system is Fusarium oxysporum. Kind of assay: Antifungal activity against Fusarium oxysporum at 30 ug/ml after 72 hrs by agar well diffusion method. The note with it: read-out: DIZ. The essentials:
as §2

The test system of assay [8] is Escherichia coli. Description: Antibacterial activity against Escherichia coli after 24 hrs by microdilution method. A general note: Broth dilution looks for growth in wells or tubes with falling amounts of substance.
Assay [9] concerns Xanthomonas oryzae. Kind of assay: Antibacterial activity against Xanthomonas oryzae after 24 hrs by microdilution method.
In assay [10] the test system is Klebsiella pneumoniae. Description: Antibacterial activity against Klebsiella pneumoniae after 24 hrs by microdilution method.
Assay [11] has as its system Staphylococcus aureus. Kind of assay: Antibacterial activity against coagulase-positive Staphylococcus aureus after 24 hrs by microdilution method.
Assay [12] has as its system Aspergillus niger. Description: Antifungal activity against Aspergillus niger after 72 hrs by microdilution method.
Assay [13] concerns Aspergillus flavus. Kind of assay: Antifungal activity against Aspergillus flavus after 72 hrs by microdilution method.
Assay [14] deals with Fusarium oxysporum. Kind of assay: Antifungal activity against Fusarium oxysporum after 72 hrs by microdilution method.

Molecules are shown by their SMILES. In brackets after ≈: the same amount, converted by molar mass. Peptide text beside a SMILES is read from it. * marks the point of attachment. Piperazinyl(4-(2,3-Cl2Ph)) = Clc1cccc(N2CCN(*)CC2)c1Cl; Thiocarbamoyl(N-4-ClPh) = S=C(Nc1ccc(Cl)cc1)*; Thiocarbamoyl(4-MeOPh) = COc1ccc(NC(=S)*)cc1; X1 = Fc1ccc2c(C3CCN(*)CC3)noc2c1

On to `COc1ccc(NC(=S)NCC(=O)N[C@H](C(=O)NCC(=O)N[C@H](C(=O)N2CCC[C@H]2C(=O)N2CCC(c3noc4cc(F)ccc34)CC2)C(C)C)C(C)C)cc1` ({Thiocarbamoyl(4-MeOPh)}-GVGVP-X1), for which the zone of inhibition at 30 µg/mL was determined as 28 mm with Escherichia coli [1]; 28 mm with Xanthomonas oryzae [2]; 26 mm in the assay on Klebsiella pneumoniae [3]; 24 mm with Staphylococcus aureus [4]; 31 mm in the assay with Aspergillus niger [5]; 26 mm in the assay with Aspergillus flavus [6]. The zone of inhibition at 30 µg/mL with Fusarium oxysporum [7] amounted to 26 mm.
As to `COc1ccc(NC(=S)NCC(=O)N[C@H](C(=O)NCC(=O)N[C@H](C(=O)N2CCC[C@H]2C(=O)N2CCN(c3cccc(Cl)c3Cl)CC2)C(C)C)C(C)C)cc1` ({Thiocarbamoyl(4-MeOPh)}-GVGVP-{Piperazinyl(4-(2,3-Cl2Ph))}), the zone of inhibition at 30 µg/mL with Escherichia coli [1] was found to be 27 mm; in the assay on Xanthomonas oryzae [2], 26 mm; with Klebsiella pneumoniae [3] it was 22 mm; with Staphylococcus aureus [4] it was 22 mm; in the assay with Aspergillus niger [5] it was 29 mm; with Aspergillus flavus [6], 23 mm. Moreover, the zone of inhibition at 30 µg/mL in the assay on Fusarium oxysporum [7] was determined as 24 mm.
Turning to `O=C(CNC(=S)Nc1ccc(Cl)cc1)NCC(=O)N[C@@H](Cc1ccccc1)C(=O)N1CCC[C@H]1C(=O)N1CCC(c2noc3cc(F)ccc23)CC1` ({Thiocarbamoyl(N-4-ClPh)}-GGFP-X1), the zone of inhibition at 30 µg/mL came to 30 mm in the assay with Escherichia coli [1]; 27 mm with Xanthomonas oryzae [2]; 26 mm in the assay with Klebsiella pneumoniae [3]; 24 mm in the assay with Staphylococcus aureus [4]; 33 mm in the assay with Aspergillus niger [5]; 29 mm in the assay on Aspergillus flavus [6]. In addition, the zone of inhibition at 30 µg/mL with Fusarium oxysporum [7] came out at 31 mm.
Consider `O=C(CNC(=S)Nc1ccc(Cl)cc1)NCC(=O)N[C@@H](Cc1ccccc1)C(=O)N1CCC[C@H]1C(=O)N1CCN(c2cccc(Cl)c2Cl)CC1` ({Thiocarbamoyl(N-4-ClPh)}-GGFP-{Piperazinyl(4-(2,3-Cl2Ph))}), for which the zone of inhibition at 30 µg/mL in the assay with Escherichia coli [1] was 29 mm; in the assay with Xanthomonas oryzae [2] it was 26 mm; with Klebsiella pneumoniae [3], 25 mm; in the assay on Staphylococcus aureus [4] it was 23 mm; in the assay with Aspergillus niger [5] it was 32 mm; in the assay on Aspergillus flavus [6], 28 mm. Also, the zone of inhibition at 30 µg/mL in the assay on Fusarium oxysporum [7] came to 30 mm.
Take `CC[C@H](C)[C@H](NC(=O)CNC(=O)CNC(=S)Nc1ccc(Cl)cc1)C(=O)N1CCC[C@H]1C(=O)N1CCC(c2noc3cc(F)ccc23)CC1` ({Thiocarbamoyl(N-4-ClPh)}-GGIP-X1): the zone of inhibition at 30 µg/mL stood at 28 mm in the assay with Escherichia coli [1]; 25 mm in the assay with Xanthomonas oryzae [2]; 21 mm with Klebsiella pneumoniae [3]; 21 mm in the assay with Staphylococcus aureus [4]; 29 mm in the assay on Aspergillus niger [5]; 27 mm with Aspergillus flavus [6]. Moreover, the zone of inhibition at 30 µg/mL in the assay with Fusarium oxysporum [7] worked out at 29 mm.
Regarding `CC[C@H](C)[C@H](NC(=O)CNC(=O)CNC(=S)Nc1ccc(Cl)cc1)C(=O)N1CCC[C@H]1C(=O)N1CCN(c2cccc(Cl)c2Cl)CC1` ({Thiocarbamoyl(N-4-ClPh)}-GGIP-{Piperazinyl(4-(2,3-Cl2Ph))}), the zone of inhibition at 30 µg/mL came to 27 mm in the assay on Escherichia coli [1]; 24 mm with Xanthomonas oryzae [2]; 20 mm with Klebsiella pneumoniae [3]; 22 mm with Staphylococcus aureus [4]; 28 mm in the assay on Aspergillus niger [5]; 26 mm in the assay on Aspergillus flavus [6]. Besides, in the assay on Fusarium oxysporum [7], the zone of inhibition at 30 µg/mL turned out to be 28 mm.
The MIC is the smallest concentration in the dilution series that meets the test's criterion for growth inhibition. Take `CC1(C)S[C@@H]2[C@H](NC(=O)[C@H](N)c3ccc(O)cc3)C(=O)N2[C@H]1C(=O)O` [AMOXICILLIN]: the zone of inhibition at 30 µg/mL in the assay on Escherichia coli [1] was 12 mm; in the assay on Xanthomonas oryzae [2], 9 mm; in the assay on Klebsiella pneumoniae [3], 8 mm; in the assay on Staphylococcus aureus [4] it was 8 mm. Also, the MIC against Escherichia coli [8] turned out to be 24 µg/mL (≈ 65.7 µM); with Xanthomonas oryzae [9] it was 19 µg/mL (≈ 52 µM); with Klebsiella pneumoniae [10], 20 µg/mL (≈ 54.7 µM); in the assay with Staphylococcus aureus [11], 23 µg/mL (≈ 62.9 µM).
As to `COC(=O)Nc1nc2ccccc2[nH]1` [CARBENDAZIM], the figures for the zone of inhibition at 30 µg/mL in the assay with Aspergillus niger [5], in the assay on Aspergillus flavus [6] and in the assay on Fusarium oxysporum [7] were 12 mm, 9 mm and 10 mm, respectively. Further, the MIC in the assay on Aspergillus niger [12] came to 22 µg/mL (≈ 115 µM); in the assay on Aspergillus flavus [13], 26 µg/mL (≈ 136 µM); against Fusarium oxysporum [14], 25 µg/mL (≈ 131 µM).
